Assay outcomes (PubChem)
A selection: hits, their analogues and other compounds. The true share with any hit is near 1.5%.
p97 ATPase inh: inhibitors of human p97 ATPase; P55072; recombinant p97 ATPase, Kinase-Glo ATP luminescence, 3 h; inhibition, % at 8 µM; 0.42% of 220,000 active; in the data active = inhibition above about 15%;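 note: 0% = DMSO vehicle and 100% = wells lacking enzyme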
PP1 counter: blocks human PP1-alpha phosphatase, a PP5 counter-screen. inhibition, % at 6.7 µM. 0.9% of 320,000 active. purified PP1alpha, OMFP fluorescence. P62136. AID 2235;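 active = inhibition above the mean inhibition of all tested compounds plus 3 SD, computed separately for each screening campaign, cut at about 15% in these data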
Target sequence (P62136 whole entry, looked up): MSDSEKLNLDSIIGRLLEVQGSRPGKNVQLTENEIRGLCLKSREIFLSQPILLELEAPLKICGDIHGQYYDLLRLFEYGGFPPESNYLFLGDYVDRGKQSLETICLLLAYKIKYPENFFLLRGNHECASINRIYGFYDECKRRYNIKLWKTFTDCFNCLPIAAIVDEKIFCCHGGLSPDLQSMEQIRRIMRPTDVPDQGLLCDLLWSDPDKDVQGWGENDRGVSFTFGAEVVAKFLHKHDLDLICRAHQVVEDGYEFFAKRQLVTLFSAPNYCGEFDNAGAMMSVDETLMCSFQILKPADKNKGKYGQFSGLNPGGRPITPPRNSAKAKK
PP5 inh: PP5 (human) phosphatase inhibition | 0.18% of 320,000 active | inhibition, % at 6.7 µM | P53041 | purified PP5c, OMFP substrate fluorescence;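 active = inhibition above the campaign's mean inhibition across all tested compounds plus 3 SD, cut at about 9.5% in these data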;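 note: 0% = DMSO only and 100% = 100 µM cantharidin control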
RBBP9 inh: human RBBP9 hydrolase inhibition. recombinant RBBP9, FP-Rh probe fluorescence polarization. inhibition, % at 7.94 µM. 0.2% of 220,000 active. AID 1515;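 active = inhibition above the campaign mean of all tested compounds plus 3 SD, cut at about 14% in these data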;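 note: plate controls were DMSO wells with RBBP9 for no effect and wells lacking RBBP9 protein for full effect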
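Measured by: FP readout at 525/598 nm; material: recombinant human RBBP9; also added: Serine-hydrolase probe FP-Rh, 375 nM pre-mixing; medium: Tris buffer pH 8.0, NaCl, Pluronic; replication: one well per compound; doses: one concentration, 7.94 µM nominal, 0.794% DMSO; timing: preincubation 30 min plus labeling 45 min at 25 °C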
PKD1 inh: PKD1 (human) kinase inhibition. PKD1 kinase fluorescence polarization assay. Q15139. 0.056% of 200,000 active. inhibition, % (test concentration not listed); in the data active = inhibition above about 50%
Hsp70 act: transcriptional activators of Hsp70. HeLa Hsp70 promoter luciferase reporter, luminescence; scaled: vehicle 0, proteasome-inhibitor control 100%. activation, % at 10 µM. 0.04% of 200,000 active;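 active = activation above the mean across all tested compounds plus 3 SD, cutoff set per campaign, cut at about 5.5% in these data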;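 note: 100% = MG132 at 30 µM as the positive control and 0% = DMSO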
PP1 confirm: confirmation of human PP1 phosphatase inhibitors | shares compounds with PP1 counter | purified PP1alpha, OMFP substrate fluorescence | inhibition, % at 6.7 µM | 52% of 1,900 active;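 active = mean PP1 inhibition above a set limit taken from the earlier primary screen, cut at about 15% in these data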
PP5 inh counter: PP5 phosphatase inhibition, counter-screen for PP1 inhibitors. shares compounds with PP1 counter. purified PP5c, OMFP fluorescence. inhibition, % at 6.7 µM. 4% of 1,900 active. AID 2360;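 active = mean PP5 inhibition over triplicate wells above about 9.5% taken from the earlier PP1 screen, limit read from the data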
Active calls of the source: *; · = not tested or not shown.

SMILES	p97 ATPase inh	PP1 counter	PP5 inh	RBBP9 inh	PKD1 inh	Hsp70 act	PP1 confirm	PP5 inh counter
Cc1cc(C)c(C#N)c(N2CCCC(C(N)=O)C2)n1 (stereo unspecified)	5	-2	1	9	-12	0	·	·
Cc1cccc(NC(=O)Cn2nnc(C(=O)Nc3ccc(F)c(Cl)c3)c2N)c1	·	19*	-6	·	·	·	-1	-4
Cc1ccccc1-c1nnnn1C1CCS(=O)(=O)C1 (stereo unspecified)	2	-4	3	1	-7	0	·	·
CCCCCCN(C(=O)CCCCCN1C(=O)NC(c2cccc([N+](=O)[O-])c2)C(C(=O)OCc2ccccc2)=C1C)C(C(=O)NCCCC)c1ccc(OCC(=O)OC)c(C(=O)OC)c1 (stereo unspecified)	·	36*	6	·	·	·	37*	5
CCn1c(SCC(=O)NCc2ccco2)nc2ccccc2c1=O	1	-2	0	-2	0	0	·	·
N#C/C(=C/c1cn(-c2ccccc2)nc1-c1cccc(OCc2ccccc2)c1)C(=O)NCCCn1ccnc1	3	21*	1	-7	6	0	13	1
O=C(COc1ccccc1)Nc1nnc(-c2ccc(F)cc2)o1	·	11	1	·	·	·	·	·
CN(C)CCOc1ccc(/C(=C(/CCCl)c2ccccc2)c2ccccc2)cc1	·	21*	5	·	·	·	-9	-1
CCN(c1ccccc1)S(=O)(=O)c1ccc(C(=O)Nc2nnc(COC)o2)cc1	-1	14	0	-7	-7	0	·	·
CCOC(=O)Cc1cc(=O)n2[nH]c(C)c(-c3ccc(Cl)cc3)c2n1	-1	25*	3	2	0	0	18*	-5
Cc1ccc(NC(=O)Cn2c(O)c(N=NC(=O)c3cc([N+](=O)[O-])ccc3O)c3ccccc32)cc1	7	-1	0	4	·	·	·	·
COC(=O)c1ccc(C2/C(=C(/O)c3ccc(OC(C)C)cc3)C(=O)C(=O)N2c2cc(C)on2)cc1 (stereo unspecified)	2	20*	3	-3	-6	0	8	-5
Cc1cc(/C=N/NC(N)=S)c(C)n1-c1ccc(Br)cc1	0	25*	2	-5	8	0	16*	-4
Cc1cccc(NC(=O)Cn2c(O)c(N=NC(=O)c3ccccc3O)c3ccccc32)c1	3	35*	3	0	12	0	27*	-1
COc1ccc(Cn2c(SCc3ccc(C)cc3)nc3cc(OC)c(OC)cc3c2=N)cc1Cl	2	21*	6	-1	14	0	5	2
COc1cc(/C=C2\SC(N)=NC2=O)ccc1OCC(=O)Nc1ccc(C)cc1	4	21*	1	-11	-11	0	18*	1
CCc1ccc(NC(=O)Cn2c(=O)c3cccn3c3ccccc32)cc1	·	22*	0	·	·	·	18*	-1
O=c1cc2oc3cc(O)c(O)cc3c(-c3ccccc3[N+](=O)[O-])c-2cc1O	·	26*	9	·	·	·	14	2
CC1=C(C(=O)OC2CCCCCCC2)C(c2cc3c(cc2Br)OCO3)CC(=O)N1 (stereo unspecified)	-1	0	4	-7	-11	0	·	·
C=CCNc1nc(N2CCCCC2)c(C#N)c2c1CN(Cc1ccccc1)CC2	3	0	0	-10	-1	0	·	·
CCOC(=O)Cc1cc(=O)n2[nH]c(-c3ccc(C)cc3)cc2n1	6	18*	-3	-1	6	0	10	1
Cc1ccc(C(=O)C(C)OC(=O)CN2C(=O)NC3(CCCC3)C2=O)cc1C (stereo unspecified)	·	-1	1	·	·	·	·	·
Cc1ccc2[nH]c(=O)c(-c3nc4cc(C)ccn4c3NCc3ccco3)cc2c1	4	18*	1	-9	-5	0	21*	3
O=C(O)c1ccc2c(c1)C1C=CCC1C(c1ccncc1)N2 (stereo unspecified)	6	7	0	-4	·	·	·	·
COc1cc(C(c2c(C(=O)O)[nH]c3ccccc23)c2c(C(=O)O)[nH]c3ccccc23)ccc1OCc1ccccc1	·	19*	5	·	·	·	15*	-2
O=C(COC(=O)C1CC2CCCC(C1)C2=O)Nc1ccc(Cl)cn1 (stereo unspecified)	·	-5	-1	·	·	·	·	·
